{"data": "Measured values pooled from the literature", "note": "Lines come from different studies, so protocols differ."}
{"Compound": "O=C(N[C@H](CO)[C@H](O)c1ccc([N+](=O)[O-])cc1)C(Cl)Cl", "organism": "Salmonella enterica", "test": "microbial growth", "setting": "20 h, pH 5.5", "measurement": "MIC", "result": "2 µg/mL"}
{"Compound": "O=C1NC(=S)S/C1=C\\c1c2ccccc2c(-c2ccc(N(c3ccccc3)c3ccccc3)cc2)c2ccccc12", "organism": "Bacillus cereus", "test": "microbial killing, broth dilution", "system": "ATCC10876", "measurement": "MBC", "result": "> 1000 µg/mL"}
{"Compound": "[H]/N=C(/N)N[C@H]1[C@H](O)[C@@H](O)[C@H](O[C@@H]2O[C@@H](C)[C@](O)(C=O)[C@H]2O[C@@H]2O[C@@H](CO)[C@H](O)[C@@H](O)[C@@H]2NC)[C@@H](N/C(N)=N\\[H])[C@@H]1O", "organism": "Salmonella enterica", "test": "microbial growth", "setting": "20 h, pH 7", "measurement": "MIC", "result": "64 µg/mL"}
{"Compound": "CO[C@H]1O[C@H](COC(c2ccccc2)(c2ccccc2)c2ccccc2)[C@@H](OC(=O)c2ccc(C(C)(C)C)cc2)[C@H](OC(=O)c2ccc(C(C)(C)C)cc2)[C@H]1OC(=O)c1ccc(C(C)(C)C)cc1", "organism": "Bacillus cereus", "test": "microbial killing, broth dilution", "measurement": "MBC", "result": "8 µg/mL"}
{"Compound": "CN[C@H](CC(C)C)C(=O)N[C@H]1C(=O)N[C@@H](CC(N)=O)C(=O)N[C@H]2C(=O)N[C@H]3C(=O)N[C@H](C(=O)N[C@H](C(=O)O)c4cc(O)cc(O)c4-c4cc3ccc4O)[C@H](O)c3ccc(c(Cl)c3)Oc3cc2cc(c3O[C@@H]2O[C@H](CO)[C@@H](O)[C@H](O)[C@H]2O[C@H]2C[C@](C)(N)[C@H](O)[C@H](C)O2)Oc2ccc(cc2Cl)[C@H]1O", "organism": "Bacillus cereus", "test": "microbial growth, broth dilution", "system": "ATCC10876", "measurement": "MIC", "result": "0.98 µg/mL"}
{"Compound": "Cc1cc(NS(=O)(=O)c2ccc(N)cc2)no1", "organism": "Salmonella enterica", "test": "microbial growth", "system": "ENTERITIDIS", "setting": "20 h, pH 7", "measurement": "MIC", "result": "64 µg/mL"}
{"Compound": "CC1(C)S[C@@H]2[C@H](NC(=O)[C@H](N)c3ccccc3)C(=O)N2[C@H]1C(=O)O", "organism": "Salmonella enterica", "test": "microbial growth, agar dilution", "system": "ATCC13311 TYPHIMURIUM", "setting": "26.93 µM", "measurement": "inhibition", "result": "100%"}
{"Compound": "CS(=O)(=O)c1ccc([C@@H](O)[C@@H](CF)NC(=O)C(Cl)Cl)cc1", "organism": "Salmonella enterica", "test": "microbial growth", "system": "ENTERITIDIS", "setting": "20 h, pH 7", "measurement": "MIC", "result": "4 µg/mL"}
{"Compound": "O=C1NC(=S)N/C1=C\\c1c2ccccc2c(-c2ccc(N(c3ccccc3)c3ccccc3)cc2)c2ccccc12", "organism": "Bacillus cereus", "test": "microbial killing, broth dilution", "system": "ATCC10876", "measurement": "MBC", "result": "> 1000 µg/mL"}
{"Compound": "COc1ccc(-c2cc(=O)c3c(O)cc(O[C@@H]4O[C@H](CO)[C@@H](O)[C@H](O)[C@H]4O)cc3o2)cc1O", "organism": "Helicobacter pylori", "test": "microbial growth, broth dilution", "setting": "62.5 µg/mL", "measurement": "inhibition", "result": "100%"}
{"Compound": "CO/N=C(\\C(=O)N[C@@H]1C(=O)N2C(C(=O)O)=C(CSC(=O)c3ccco3)CS[C@H]12)c1csc(N)n1", "organism": "Salmonella enterica", "test": "microbial growth", "system": "TYPHIMURIUM", "setting": "20 h, pH 7.2", "measurement": "MIC", "result": "1 µg/mL"}
{"Compound": "CC[C@H]1OC(=O)[C@H](C)[C@@H](O[C@H]2C[C@@](C)(OC)[C@@H](O)[C@H](C)O2)[C@H](C)[C@@H](O[C@@H]2O[C@H](C)C[C@H](N(C)C)[C@H]2O)[C@](C)(OC)C[C@@H](C)C(=O)[C@H](C)[C@@H](O)[C@]1(C)O", "organism": "Helicobacter pylori", "test": "microbial growth, broth dilution", "setting": "62.5 µg/mL", "measurement": "inhibition", "result": "100%"}
{"Compound": "CC1(C)S[C@@H]2[C@H](NC(=O)[C@H](N)c3ccccc3)C(=O)N2[C@H]1C(=O)O", "organism": "Salmonella enterica", "test": "microbial growth", "system": "ENTERITIDIS", "setting": "20 h, pH 5.5", "measurement": "MIC", "result": "1 µg/mL"}
{"Compound": "O=C(N[C@H](CO)[C@H](O)c1ccc([N+](=O)[O-])cc1)C(Cl)Cl", "organism": "Salmonella enterica", "test": "microbial growth", "system": "ATCC13311 TYPHIMURIUM", "measurement": "MIC90", "result": "0.98 µg/mL"}
{"Compound": "O=C1NC(=S)N/C1=C\\c1ccc(-c2ccc(N(c3ccccc3)c3ccccc3)cc2)cc1", "organism": "Bacillus cereus", "test": "microbial growth, broth dilution", "system": "ATCC10876", "measurement": "MIC", "result": "> 1000 µg/mL"}
{"Compound": "O=c1cc(-c2ccc(O)cc2)oc2cc(O)cc(O)c12", "organism": "Helicobacter pylori", "test": "microbial growth, broth dilution", "setting": "0.98 µg/mL", "measurement": "inhibition", "result": "82.6%"}
{"Compound": "O=C(O)c1cn(C2CC2)c2cc(N3CCNCC3)c(F)cc2c1=O", "organism": "Salmonella enterica", "test": "microbial growth", "system": "ENTERITIDIS", "setting": "20 h, pH 7.2", "measurement": "MIC", "result": "0.0156 µg/mL"}
{"Compound": "O=C(O)CN1C(=O)/C(=C/c2c3ccccc3c(-c3ccc(N(c4ccccc4)c4ccccc4)cc3)c3ccccc23)SC1=S", "organism": "Bacillus cereus", "test": "microbial growth, broth dilution", "system": "ATCC10876", "measurement": "MIC", "result": "> 1000 µg/mL"}
{"Compound": "O=c1cc(-c2ccc(O)c(O)c2)oc2cc(O)cc(O)c12", "organism": "Helicobacter pylori", "test": "microbial growth, broth dilution", "setting": "0.98 µg/mL", "measurement": "inhibition", "result": "73.2%"}
{"Compound": "O=C1NC(=S)N/C1=C\\c1ccc(-c2ccc(N(c3ccccc3)c3ccccc3)cc2)c2ccccc12", "organism": "Bacillus cereus", "test": "microbial killing, broth dilution", "system": "ATCC10876", "measurement": "MBC", "result": "> 1000 µg/mL"}
{"Compound": "CO/N=C(\\C(=O)N[C@@H]1C(=O)N2C(C(=O)O)=C(CSc3nc(=O)c(=O)[nH]n3C)CS[C@H]12)c1csc(N)n1", "organism": "Salmonella enterica", "test": "microbial growth", "setting": "20 h, pH 7", "measurement": "MIC", "result": "0.0625 µg/mL"}
{"Compound": "O=C(O)CN1C(=O)/C(=C/c2c3ccccc3c(-c3ccc(N(c4ccccc4)c4ccccc4)cc3)c3ccccc23)NC1=S", "organism": "Bacillus cereus", "test": "microbial killing, broth dilution", "system": "ATCC10876", "measurement": "MBC", "result": "> 1000 µg/mL"}
{"Compound": "COC(=O)c1ccc(O)cc1", "organism": "Helicobacter pylori", "test": "microbial growth, broth dilution", "setting": "125 µg/mL", "measurement": "inhibition", "result": "100%"}
{"Compound": "O=C1NC(=S)S/C1=C\\c1ccc(-c2ccc(N(c3ccccc3)c3ccccc3)cc2)c2ccccc12", "organism": "Bacillus cereus", "test": "microbial killing, broth dilution", "system": "ATCC10876", "measurement": "MBC", "result": "> 1000 µg/mL"}
{"Compound": "O=C(O)c1ccc(O)cc1", "organism": "Helicobacter pylori", "test": "microbial growth, broth dilution", "setting": "31.25 µg/mL", "measurement": "inhibition", "result": "100%"}
